ChEMBL document CHEMBL1250489, “Schiff bases of indoline-2,3-dione (isatin) derivatives and nalidixic acid carbohydrazide, synthesis, antitubercular activity and pharmacophoric model building” (2010)
≈ marks a conversion by molar mass, not a printed value. Calls of active or inactive are those of the source. No cut-off for these calls is given here.

Experiments:
[1] = tested on: Mycolicibacterium smegmatis; test: Antitubercular activity against Mycobacterium smegmatis ATCC 35797 at 200 ug/ml after 48 hrs by agar dilution method; type: functional, organism-based
Procedure, shortened: (§1)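 Agar dilution MIC method. Compounds were dissolved in DMSO at 1 mg/ml and mixed into molten agar at 200 µg/ml. Active compounds were further diluted through 100, 50, 25, 12.5 and 6.25 down to 0.625 µg/ml. Plates had 3–4 mm agar depth. Inocula were overnight Mueller–Hinton broth cultures diluted 1:100 and radially streaked, then incubated 35 °C for 48 h. Isoniazid was the reference; drug-free and DMSO controls were included.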

Mycobacteroides chelonae [2] = test: Antitubercular activity against Mycobacterium chelonae ATCC 35751 at 200 ug/ml after 48 hrs by agar dilution method; type: functional, organism-based
Procedure, shortened: (§2)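 Agar dilution screen. Compounds are dissolved in DMSO at 1 mg/ml stock and mixed into 10% molten agar to 200 µg/ml. Plates are poured 3–4 mm deep. Overnight Mueller–Hinton broth cultures are diluted 1:100 and streaked radially. Plates are incubated at 35 °C for 48 h. Controls are strain with DMSO and medium only.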

[3] = tested on: Mycobacterium intracellulare; test: Antitubercular activity against Mycobacterium intracellular ATCC 35743 after 48 hrs by agar dilution method; type: functional; settings: ATCC 35743, 48 h; procedure, shortened: as §1
Mycobacterium xenopi [4] = test: Antitubercular activity against Mycobacterium xenopi ATCC 14470 at 200 ug/ml after 48 hrs by agar dilution method; type: functional, organism-based; procedure, shortened: as §2
[5] = tested on: Mycolicibacterium smegmatis; test: Antitubercular activity against Mycobacterium smegmatis ATCC 35797 after 48 hrs by agar dilution method; type: functional; settings: ATCC 35797, 48 h
Procedure, shortened: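 MIC by agar dilution, NCCLS-like protocol. A 1 mg/ml DMSO stock is diluted in 10% molten agar to 200 µg/ml, then 100, 50, 25, 12.5, 6.25 down to 0.625 µg/ml. Plates are 3–4 mm deep. Overnight Mueller–Hinton cultures are diluted 1:100 and streaked radially. Incubation is 35 °C for 48 h. The control is DMSO in medium.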

Mycobacteroides chelonae [6] = test: Antitubercular activity against Mycobacterium chelonae ATCC 35751 after 48 hrs by agar dilution method; type: functional; settings: ATCC 35751, 48 h; procedure, shortened: as §1
Mycobacterium xenopi [7] = test: Antitubercular activity against Mycobacterium xenopi ATCC 14470 after 48 hrs by agar dilution method; type: functional; settings: ATCC 14470, 48 h; procedure, shortened: as §1
[8] = tested on: Mycolicibacterium smegmatis; test: Ratio of compound MIC to isoniazid MIC for Mycobacterium smegmatis ATCC 35797; type: functional
Mycobacterium xenopi [9] = test: Ratio of compound MIC to isoniazid MIC for Mycobacterium xenopi ATCC 14470; type: functional
[10] = tested on: Mycobacterium intracellulare; test: Ratio of compound MIC to isoniazid MIC for Mycobacterium intracellular ATCC 35743; type: functional
Mycobacteroides chelonae [11] = test: Ratio of compound MIC to isoniazid MIC for Mycobacterium chelonae ATCC 35751; type: functional
[12] = tested on: Mycobacterium intracellulare; test: Antitubercular activity against Mycobacterium intracellular ATCC 35743 at 200 ug/ml after 48 hrs by agar dilution method; type: functional, organism-based; procedure, shortened: as §2

Compound: CCCN1C(=O)/C(=N\NC(=O)c2cn(CC)c3nc(C)ccc3c2=O)c2cc(Br)ccc21
- MIC [1]: inactive

Compound: CCn1cc(C(=O)N/N=C2\C(=O)N(C)c3ccccc32)c(=O)c2ccc(C)nc21
- MIC (Mycobacteroides chelonae [2]): inactive
- MIC [3]: 200 µg/mL (≈ 514 µM)
- MIC (Mycobacterium xenopi [4]): inactive
- MIC [5]: 200 µg/mL (≈ 514 µM)

Compound: CCn1cc(C(=O)N/N=C2\C(=O)N(CN3CCN(C)CC3)c3ccccc32)c(=O)c2ccc(C)nc21
- MIC [1]: inactive

Compound: CCn1cc(C(=O)N/N=C2\C(=O)N(C)c3ccc(Br)cc32)c(=O)c2ccc(C)nc21
- MIC [1]: inactive

Compound: CCN(CC)CN1C(=O)/C(=N\NC(=O)c2cn(CC)c3nc(C)ccc3c2=O)c2ccccc21
- MIC [1]: inactive

Compound: NNC(=O)c1ccncc1 [ISONIAZID]
- MIC (Mycobacteroides chelonae [6]): 12.5 µg/mL (≈ 91.1 µM)
- MIC (Mycobacterium xenopi [7]): 12.5 µg/mL (≈ 91.1 µM)
- MIC [3]: 12.5 µg/mL (≈ 91.1 µM)
- MIC [5]: 12.5 µg/mL (≈ 91.1 µM)

Compound: CCn1cc(C(=O)N/N=C2\C(=O)N(Cc3ccccc3)c3ccc(Br)cc32)c(=O)c2ccc(C)nc21
- MIC (Mycobacteroides chelonae [6]): 50 µg/mL (≈ 91.8 µM)
- MIC (Mycobacterium xenopi [7]): 50 µg/mL (≈ 91.8 µM)
- MIC [3]: 50 µg/mL (≈ 91.8 µM)
- MIC [5]: 50 µg/mL (≈ 91.8 µM)

Compound: CCN(CC)CN1C(=O)/C(=N\NC(=O)c2cn(CC)c3nc(C)ccc3c2=O)c2cc(Br)ccc21
- MIC [1]: inactive

Compound: CCn1cc(C(=O)N/N=C2\C(=O)N(Cc3ccccc3)c3ccccc32)c(=O)c2ccc(C)nc21
- MIC (Mycobacteroides chelonae [6]): 0.625 µg/mL (≈ 1.34 µM)
- Ratio [8]: 20
- Ratio (Mycobacterium xenopi [9]): 20
- MIC (Mycobacterium xenopi [7]): 0.625 µg/mL (≈ 1.34 µM)
- Ratio [10]: 20
- Ratio (Mycobacteroides chelonae [11]): 20
- MIC [3]: 0.625 µg/mL (≈ 1.34 µM)
- MIC [5]: 0.625 µg/mL (≈ 1.34 µM)

Compound: CCN1C(=O)/C(=N\NC(=O)c2cn(CC)c3nc(C)ccc3c2=O)c2ccccc21
- MIC (Mycobacteroides chelonae [6]): 200 µg/mL (≈ 496 µM)
- MIC (Mycobacterium xenopi [7]): 200 µg/mL (≈ 496 µM)
- MIC [3]: 200 µg/mL (≈ 496 µM)
- MIC [5]: 200 µg/mL (≈ 496 µM)

Compound: CCn1cc(C(=O)N/N=C2\C(=O)Nc3ccccc32)c(=O)c2ccc(C)nc21
- MIC (Mycobacteroides chelonae [2]): inactive
- MIC [12]: inactive
- MIC (Mycobacterium xenopi [4]): inactive
- MIC [5]: 100 µg/mL (≈ 266 µM)

Compound: CCN1C(=O)/C(=N\NC(=O)c2cn(CC)c3nc(C)ccc3c2=O)c2cc(Br)ccc21
- MIC (Mycobacterium xenopi [7]): 100 µg/mL (≈ 207 µM)
- MIC (Mycobacteroides chelonae [2]): inactive
- MIC [3]: 100 µg/mL (≈ 207 µM)
- MIC [5]: 100 µg/mL (≈ 207 µM)

Compound: C=CCN1C(=O)/C(=N\NC(=O)c2cn(CC)c3nc(C)ccc3c2=O)c2ccccc21
- MIC [1]: inactive

Compound: CCn1cc(C(=O)N/N=C2\C(=O)Nc3ccc(Br)cc32)c(=O)c2ccc(C)nc21
- MIC (Mycobacteroides chelonae [2]): inactive
- MIC [12]: inactive
- MIC (Mycobacterium xenopi [4]): inactive
- MIC [5]: 200 µg/mL (≈ 440 µM)

Compound: C=CCN1C(=O)/C(=N\NC(=O)c2cn(CC)c3nc(C)ccc3c2=O)c2cc(Br)ccc21
- MIC [1]: inactive

Compound: CCCN1C(=O)/C(=N\NC(=O)c2cn(CC)c3nc(C)ccc3c2=O)c2ccccc21
- MIC [1]: inactive
